Experimental data of several laboratories.
Compare with care: the assays were run in different laboratories.

Structure (SMILES)	host	medium	route	dose	setting	AUC(0-t)
NCc1ccc(-c2nn(Cc3ccccc3)c3ccccc23)o1	male CD-1 mouse	plasma	intraperitoneal	30 mg/kg		9120 ng·h/mL
Cc1ncsc1-c1ccc([C@H](C)NC(=O)[C@@H]2C[C@@H](O)CN2C(=O)[C@@H](NC(=O)CCCCCCCCC(=O)N2CCC(n3cc(-c4ccc5c(c4)CCN5C(=O)Cc4cccc(OC(F)(F)F)c4)c4c(N)ncnc43)CC2)C(C)(C)C)cc1	male C57BL/6 mouse	plasma	intravenous	1 mg/kg		1240 ng·h/mL
NCc1ccc(-c2nn(Cc3ccncc3)c3ccccc23)o1	male CD-1 mouse	plasma	oral	10 mg/kg		314 ng·h/mL
Cc1ccc(N(c2ccc(NC(=O)CN(C)c3ccccc3N3CCCC3=O)cc2)C(C)C)cc1	male CD-1 mouse	plasma	oral	20 mg/kg		2710 ng·h/mL
Cc1ncsc1-c1ccc([C@H](C)NC(=O)[C@@H]2C[C@@H](O)CN2C(=O)[C@@H](NC(=O)CCc2ccc(C#Cc3ccc(C(=O)NCCCn4cc(-c5ccc6c(c5)CCN6C(=O)Cc5cccc(OC(F)(F)F)c5)c5c(N)ncnc54)cc3)cn2)C(C)(C)C)cc1	male C57BL/6 mouse	plasma	intravenous	1 mg/kg		6600 ng·h/mL
Cc1cc(-c2ccnc3[nH]cc(F)c23)cc(F)c1[C@@]1(O)[C@H](C)CN(C(=O)CN)C[C@@H]1C	male CD-1 mouse	plasma	oral	3 mg/kg		16900 ng·h/mL
Cc1ncsc1-c1ccc([C@H](CC(=O)N2CCN(c3ccc(C#Cc4ccc(C(=O)N5CCC(n6cc(-c7ccc8c(c7)CCN8C(=O)Cc7cccc(OC(F)(F)F)c7)c7c(N)ncnc76)CC5)cc4)cn3)CC2)NC(=O)[C@@H]2C[C@@H](O)CN2C(=O)[C@@H](NC(=O)C2(F)CC2)C(C)(C)C)cc1	male C57BL/6 mouse	plasma	intravenous	1 mg/kg		7260 ng·h/mL
COC1=CC(c2ccc[nH]2)=N/C1=C\c1cc(Cc2ccc(OC(F)(F)F)cc2)c(C)[nH]1.Cl	male CD-1 mouse	liver	oral	40 mg/kg	single dose	101000 ng·h/mL
OCc1ccc(-c2nn(Cc3ccccc3)c3ccccc23)o1	male CD-1 mouse	plasma	intraperitoneal	30 mg/kg		3370 ng·h/mL
C[C@@H](CN1CCC(n2c(=O)[nH]c3cc(Cl)ccc32)CC1)NC(=O)c1ccc2ccccc2c1	male CD-1 mouse	plasma	intravenous	1 mg/kg	single dose	11.9 ng·h/mL
COC1=CC(c2ccc[nH]2)=N/C1=C\c1[nH]c(Cc2ccc(OC(F)(F)F)cc2)cc1Cc1ccc(OC(F)(F)F)cc1	male CD-1 mouse	plasma	oral	40 mg/kg	single dose	84100 ng·h/mL
Cc1ccc2c(c1)C(=O)[C@]1(O)CCN(c3ccc4nc(C)ccc4c3)C1=N2.Cl	C57BL/6 mouse	plasma	subcutaneous	2 mg/kg		0.98 µM·h
OCc1nc2ccc(NCc3ccc(C(F)(F)F)cc3)cc2[nH]1	male BALB/c mouse	plasma	oral	10 mg/kg		2730 ng·h/mL
Oc1ccc([C@@H]2Oc3ccc(O)cc3[C@@H]3CCC[C@@H]32)cc1	male C57BL/6 mouse	plasma	oral	10 mg/kg		1.17 µM·h
Cc1ccc(OCC(=O)N[C@@H](Cc2c[nH]c3ccccc23)C(=O)OC(C)C)cc1	male Sprague-Dawley mouse	plasma	oral	20 mg/kg		3260 ng·h/mL
O=C1CCC(N2Cc3cc(C4CCN(Cc5ccccc5)CC4)ccc3C2=O)C(=O)N1 (stereo not shown)	male CD-1 mouse	plasma	intravenous	1 mg/kg		310 ng·h/mL
Cc1nc2ccc(OCc3ccc(C(F)(F)F)cc3)cc2[nH]1	male BALB/c mouse	plasma	oral	10 mg/kg		13200 ng·h/mL
Cc1cc(-c2ccnc3[nH]cc(F)c23)cc(F)c1[C@@]1(O)[C@H](C)CN(C2CCS(=O)(=O)CC2)C[C@@H]1C	male CD-1 mouse	plasma	oral	3 mg/kg		3220 ng·h/mL
CN(C)C(=O)c1cc2cnc(Nc3ccc(-c4ccc5c(=O)cc(N6CCOCC6)oc5c4)cc3)nc2n1C1CCCC1.Cl	BALB/c mouse	plasma	intravenous	2 mg/kg		2790 ng·h/mL
